{"source": "paper PMC6719797", "about": "(Bioorganic & medicinal chemistry letters, 2019)", "key": {"human UCK2 [1]": {"target": "T1, human UCK2 (Homo sapiens, UniProt Q9BZX2)", "T1 sequence (Q9BZX2 1-261)": "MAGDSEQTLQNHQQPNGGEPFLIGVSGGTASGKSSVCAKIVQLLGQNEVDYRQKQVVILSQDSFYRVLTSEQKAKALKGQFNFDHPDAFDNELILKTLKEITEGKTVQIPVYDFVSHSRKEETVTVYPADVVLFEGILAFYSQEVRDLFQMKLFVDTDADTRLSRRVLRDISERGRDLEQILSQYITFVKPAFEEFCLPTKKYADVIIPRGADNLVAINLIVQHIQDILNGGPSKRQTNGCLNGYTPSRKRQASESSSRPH", "format": "biochemical", "conditions": "kinetic analysis", "how_it_was_run": "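C-terminally His6-tagged human UCK2 was purified by Ni-NTA and then ion-exchange chromatography. UCK2-generated ADP was coupled through pyruvate kinase and lactate dehydrogenase, and NADH consumption was followed continuously at 340 nm. To determine the mode of inhibition, uridine or ATP was titrated at several fixed inhibitor concentrations, and Ki values were derived for each substrate.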"}, "DNA polymerase eta": {"target": "DNA polymerase eta", "conditions": "read-out: IC50 DNA polymerase eta; ref PubChem; cited from earlier work"}, "DNA polymerase kappa": {"target": "DNA polymerase kappa", "conditions": "read-out: IC50 DNA polymerase kappa; ref PubChem; cited from earlier work"}, "K562 cells": {"test_system": "K562 cells", "experiment": "5-EU uridine salvage assay", "format": "cell-based", "conditions": "for %Inhibition at highest tested concentration (EU assay): K562 cells, 50 µM compound, 5-EU salvage", "how_it_was_run": "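K562 cells, untreated or pre-treated with the DHODH inhibitor GSK983, were given 5-ethynyl-uridine (5-EU) with test compound at a fixed concentration (50 µM). Salvaged 5-EU incorporated into cellular RNA was detected with a fluorescent click probe. Dipyridamole (20 µM) served as the uridine-salvage inhibitor control.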"}, "A549 cells": {"test_system": "A549 cells", "experiment": "5-EU uptake assay in A549 cells", "format": "cell-based"}, "human UCK2 [2]": {"target": "T1, human UCK2", "experiment": "ADP-Glo kinase assay for UCK2 activity", "format": "biochemical", "conditions": "for IC50 obtained from validation experiments: retested in the ADP-Glo assay, unit given"}, "CMPK1": {"target": "T2, CMPK1 (Homo sapiens, UniProt P30085)", "T2 sequence (P30085 1-196)": "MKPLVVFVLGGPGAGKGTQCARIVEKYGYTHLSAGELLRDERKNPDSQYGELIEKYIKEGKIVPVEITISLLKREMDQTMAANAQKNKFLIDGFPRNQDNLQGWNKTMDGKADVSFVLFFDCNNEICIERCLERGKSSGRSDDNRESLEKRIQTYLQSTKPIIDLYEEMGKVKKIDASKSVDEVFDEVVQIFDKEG", "experiment": "ADP-Glo screen for CMPK1", "format": "biochemical", "conditions": "analogous ADP-Glo screen"}, "DNA polymerase iota": {"target": "DNA polymerase iota", "conditions": "read-out: IC50 DNA polymerase iota; HTS hit; ref PubChem; cited from earlier work"}, "DNA polymerase beta": {"target": "DNA polymerase beta", "conditions": "read-out: IC50 DNA polymerase beta; HTS hit; ref PubChem; cited from earlier work"}, "[3]": {"substrate": "O=c1ccn([C@@H]2O[C@H](CO)[C@@H](O)[C@H]2O)c(=O)[nH]1", "experiment": "ADP-Glo kinase assay for UCK2 activity", "format": "biochemical, human", "conditions": "other: steady state conditions, named substrate varied"}}}
{"molecule": "O=C(CSc1nc2n(-c3ccc(F)cc3)[nH]cc-2c(=O)n1)Nc1ccc(Br)cc1", "note": "[compound 135416439]", "values": [{"measurement": "Mode of inhibition with respect to uridine and ATP", "setting": "human UCK2 [1]", "result": "non-competitive"}, {"measurement": "IC50", "setting": "DNA polymerase eta", "result": 56, "unit": "µM"}, {"measurement": "IC50", "setting": "DNA polymerase kappa", "result": 16, "unit": "µM"}]}
{"molecule": "Cc1ccc(-c2nc3c(c(SCC(=O)Nc4ccccc4)n2)Cc2cccc(C)c2O3)cc1", "note": "[20874830–1]", "values": [{"measurement": "%Inhibition at highest tested concentration (EU assay)", "setting": "K562 cells", "result": "No inhibition"}]}
{"molecule": "OCCN(CCO)c1nc(N2CCCCC2)c2nc(N(CCO)CCO)nc(N3CCCCC3)c2n1", "note": "[Dipyridamole, dipyridamole]", "values": [{"measurement": "Inhibition of 5-EU uptake", "setting": "A549 cells", "result": "inhibits 5-EU uptake in a dose-dependent manner"}]}
{"molecule": "Nc1ncnc2c1ncn2[C@@H]1O[C@H](COP(=O)(O)OP(=O)(O)OP(=O)(O)O)[C@@H](O)[C@H]1O", "note": "[ATP]", "values": [{"measurement": "Km", "setting": "human UCK2 [2]; read-out: KM (UCK2 substrate), steady state conditions, named substrate varied", "result": "61 ± 1", "unit": "µM"}]}
{"molecule": "Cc1cc(C)cc(NC(=O)CSCn2[nH]nc3c(=O)nc(Cc4ccc(F)cc4)nc2-3)c1", "note": "[compound 135546734]", "values": [{"measurement": "Inhibition of CMPK1", "setting": "CMPK1", "result": "no inhibition"}, {"measurement": "IC50", "setting": "DNA polymerase iota", "result": 79, "unit": "µM"}, {"measurement": "Mode of inhibition with respect to uridine and ATP", "setting": "human UCK2 [1]", "result": "similarly non-competitive"}, {"measurement": "IC50", "setting": "DNA polymerase eta", "result": 79, "unit": "µM"}, {"measurement": "IC50", "setting": "DNA polymerase beta", "result": 40, "unit": "µM"}, {"measurement": "inhibition at 50 µM", "setting": "K562 cells; Homo sapiens, K562, read-out: %Inhibition at highest tested concentration (EU assay), K562 cells, 50 µM compound, 5-EU salvage", "result": "~40", "unit": "%"}]}
{"molecule": "O=C(CSCn1[nH]nc2c(=O)nc(Cc3ccc(F)cc3)nc1-2)Nc1ccc(F)cc1", "note": "[135546734–2]", "values": [{"measurement": "IC50 obtained from validation experiments", "setting": "human UCK2 [2]", "result": "completely inactive"}]}
{"molecule": "COc1cccc(NC(=O)CSCn2[nH]nc3c(=O)nc(Cc4ccc(F)cc4)nc2-3)c1", "note": "[135546734–3]", "values": [{"measurement": "IC50 obtained from validation experiments", "setting": "human UCK2 [2]", "result": "completely inactive"}, {"measurement": "%Inhibition at highest tested concentration (EU assay)", "setting": "K562 cells", "result": "No inhibition"}]}
{"molecule": "Cc1ccc(-c2nc3c(c(SCC(=O)Nc4cccc(C(=O)O)c4)n2)Cc2cccc(C)c2O3)cc1", "note": "[compound 20874830]", "values": [{"measurement": "Mode of inhibition with respect to uridine and ATP", "setting": "human UCK2 [1]", "result": "primarily non-competitive"}]}
{"molecule": "O=C(N[C@@H]1CCCc2c1[nH]c1ccc(Cl)cc21)c1ccccn1", "note": "[GSK983, reference compound]", "values": [{"measurement": "Effect on uridine salvage (5-EU assay)", "setting": "K562 cells; K562 cells treated with GSK983 vs untreated", "result": "significantly increased uridine salvage"}]}
{"molecule": "human UCK2 (Homo sapiens) (protein) MAGDSEQTLQNHQQPNGGEPFLIGVSGGTASGKSSVCAKIVQLLGQNEVDYRQKQVVILSQDSFYRVLTSEQKAKALKGQFNFDHPDAFDNELILKTLKEITEGKTVQIPVYDFVSHSRKEETVTVYPADVVLFEGILAFYSQEVRDLFQMKLFVDTDADTRLSRRVLRDISERGRDLEQILSQYITFVKPAFEEFCLPTKKYADVIIPRGADNLVAINLIVQHIQDILNGGPSKRQTNGCLNGYTPSRKRQASESSSRPH", "values": [{"measurement": "Km", "setting": "[3]", "result": "62 ± 5", "unit": "µM"}]}
